# In the library only some 4.1% were active in any assay of this set; here they are far more common.
# SMARCA2 act – SMARCA2 function activation, primary screen | MG213 cells, MMTV-luciferase reporter, dexamethasone, overnight | activation, % at 9.1 µM | hit rate 1% among 370,000; in the data active means activation above about 7.8%
# AHR activator – activates the human aryl hydrocarbon receptor. hit rate 2.5% among 320,000. AHR-responsive luciferase reporter cells, luminescence. P35869. activation, % at 5 µM; in the data active means activation above about 47%
# Target sequence (P35869 whole entry, looked up): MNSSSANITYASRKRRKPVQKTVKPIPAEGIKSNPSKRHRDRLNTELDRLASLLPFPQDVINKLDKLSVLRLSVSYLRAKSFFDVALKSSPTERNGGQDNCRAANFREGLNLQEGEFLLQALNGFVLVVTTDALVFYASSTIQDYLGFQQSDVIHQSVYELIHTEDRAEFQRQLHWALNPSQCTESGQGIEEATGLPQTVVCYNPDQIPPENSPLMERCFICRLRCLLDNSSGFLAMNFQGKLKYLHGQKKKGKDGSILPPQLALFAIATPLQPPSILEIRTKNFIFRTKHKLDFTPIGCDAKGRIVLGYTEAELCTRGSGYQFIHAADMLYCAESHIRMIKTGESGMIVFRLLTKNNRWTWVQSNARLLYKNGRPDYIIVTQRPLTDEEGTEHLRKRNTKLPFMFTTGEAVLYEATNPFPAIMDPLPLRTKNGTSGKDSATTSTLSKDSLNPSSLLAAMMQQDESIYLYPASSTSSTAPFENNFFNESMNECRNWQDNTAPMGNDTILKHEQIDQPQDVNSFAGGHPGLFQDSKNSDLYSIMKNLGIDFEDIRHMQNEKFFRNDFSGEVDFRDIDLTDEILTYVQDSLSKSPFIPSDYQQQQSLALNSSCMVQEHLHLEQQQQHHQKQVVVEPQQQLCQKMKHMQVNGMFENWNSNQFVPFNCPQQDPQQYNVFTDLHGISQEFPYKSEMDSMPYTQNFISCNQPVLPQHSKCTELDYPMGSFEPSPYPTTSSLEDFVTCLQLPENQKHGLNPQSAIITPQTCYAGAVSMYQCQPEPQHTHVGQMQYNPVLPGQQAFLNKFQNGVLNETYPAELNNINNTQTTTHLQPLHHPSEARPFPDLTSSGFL
# Efflux pump mplx – inhibitors of Candida antifungal efflux pumps expressed in yeast | S. cerevisiae Candida pump triplex, Nile Red efflux | inhibition, % at 10 µM | hit rate 0.44% among 330,000;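 active means plate passing quality check with inhibition over a set limit, or well fluorescence over plate mean plus 4 SD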;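 further: Nile Red retained in pooled yeast measured as flow cytometry median fluorescence; higher means more Nile Red kept so more efflux inhibition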
# Tb MetRS inh – Trypanosoma brucei MetRS inhibition. purified T. brucei MetRS, ATP depletion, Kinase-Glo luminescence. AID 624268. inhibition, % at 11.9 µM. hit rate 0.4% among 360,000;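 active means inhibition above a per-plate cutoff of the control wells' mean inhibition plus 3 SD, cut at about 5.5% in these data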
#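 Measured by: Kinase-Glo luciferase luminescence reporting remaining unconsumed ATP. Material: purified T. brucei MetRS enzyme. Doses: 11.9 µM compound single dose, 0.9% DMSO. Medium: HEPES buffer containing pyrophosphatase, BSA, spermine, DTT. Times: 15 min preincubation, 2 h reaction, all 25 °C. Reagent: methionine, ATP and bulk E. coli tRNA.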
# TAG inh – triacylglycerol accumulation inhibition; H9c2 cells, Nile Red lipid (TAG) fluorescence; cells loaded with 200 µM oleic acid; inhibition, % at 12.5 µM; hit rate 0.66% among 230,000;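 active means pattern-corrected inhibition of lipid staining of at least 50% with the nuclear-stain viability signal not falling by more than 50%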
# Hits are given with their value; 0 = inactive; - = no result given.
SMILES,SMARCA2 act,AHR activator,Efflux pump mplx,Tb MetRS inh,TAG inh
CCOC(=O)N1CCN(C(=O)C[C@H]2C[C@@]3(C(=O)OC)C(=C[C@H](COCc4ccccc4)O[C@@H]3C)N(CCc3ccc(OC)c(OC)c3)C2=O)CC1,0,-,-,-,-
CCOC(=O)N1CCN(C(=O)C[C@H]2C[C@@]3(C(=O)OC)C(=C[C@H](C(C)(C)C)O[C@@H]3C)N(CCC3=CCCCC3)C2=O)CC1,0,-,-,-,-
CCOC(=O)CN1CC23C=CC(O2)C(C(=O)Nc2cc(OC)ccc2OC)C3C1=O (centres undefined),0,0,0.9,0,-
Cc1cccc(CN2CCSCCS2(=O)=O)c1,0,-,-,-,-
Cc1cc2ncn(/N=C/c3ccc4c(c3)OCO4)c2cc1C,0,55,0,0,0
COCCCNC(=O)C[C@H]1C[C@@]2(C(=O)OC)C(=C[C@H](C(C)C)O[C@@H]2C2CC2)N(Cc2ccccc2)C1=O,0,-,-,-,-
O=C(O)C(=Cc1ccc([N+](=O)[O-])cc1)c1ccccc1,0,-,-,-,-
COc1ccccc1N=Nc1c(C)[nH][nH]c1=O,0,0,0,0,-
CCOc1ccc(NC(=S)Nc2ccc3nsnc3c2)cc1,0,51,0,0,-
COc1ccc(CN2C(=O)N3Cc4ccc(C)cc4C3CS2(=O)=O)cc1 (centres undefined),0,-,-,-,-
CCCCn1c(O)c(N=NC(=O)c2ccco2)c2ccccc21,0,76,0,0,0
O=C1c2ccccc2C(=O)N1CCCn1c2ccc(Cl)cc2c2nc3ccccc3nc21,0,-,-,0,0
CN1C(=O)NC(c2ccccc2)C2=C1CN(c1ccc3ccccc3c1)C2=O (centres undefined),0,68,0,0,0
C=CCN1C(=O)[C@H](CC(=O)NCCC(C)C)[C@@]2(C(=O)OCC)CCCC=C12,0,-,-,-,-
CC1=C(C(N)=O)C(c2cccs2)n2nc(-c3cccc(Cl)c3)nc2N1 (centres undefined),-,67,0,0,0
COc1cc2c(cc1NC(=O)COCC(=O)O)oc1ccccc12,0,-,0,0,-
O=C(NNC(=S)NC(=O)c1sc2ccccc2c1Cl)c1ccc(Cl)cc1,0,109.6,0,0,-
COC(=O)c1cc(-c2cc3ccccc3o2)c(=O)n2c1CCC2,0,-,-,-,-
Cc1ccc2sc(NNC(=O)c3cc(=O)c4ccccc4o3)nc2c1C,0,76,0,0,0
Cc1ccc2nc(NNC(=O)c3ccc4c(c3)OCCO4)sc2c1,0,48,0,0,0
Cc1cc(N2CCN(Cc3ccc4c(c3)OCO4)CC2)n2nc(C)nc2n1,0,-,-,-,-
COCCNC(=O)c1cnn2c1NC(c1ccco1)CC2C(F)(F)F (centres undefined),0,0,0,0,0
COc1cccc(-c2nc(-c3ccccc3)[nH]c(=O)c2C#N)c1,0,79,0,0,0
O=S1(=O)CC2c3ccccc3CN2CN1CCc1ccccc1 (centres undefined),0,-,-,-,-
O=C(CCc1ccccc1)N[C@H]1[C@H](OC(=O)c2ccc3ccccc3n2)CCC[C@@]12C(=O)N(Cc1ccccc1)c1ccccc12,0,-,-,-,-
SMILES,SMARCA2 act,AHR activator,Efflux pump mplx,Tb MetRS inh,TAG inh
O=C(Cn1nnc(-c2ccccc2Cl)n1)NCc1ccc2c(c1)OCO2,0,64,0,0,0
NNC(=O)c1sc(-c2ccc(Cl)cc2)cc1N,0,48,0,0,0
CSc1ccccc1NC(=O)c1cnc2scc(C)n2c1=O,0,65,0,0,0
COc1ccccc1C(=O)Nc1cccc(N(C)S(C)(=O)=O)c1,0,51,0,0,0
COCCN(C[C@@H]1[C@H](c2ccccc2)[C@H](CO)N1c1nc(C)c(C)s1)S(=O)(=O)c1ccccc1[N+](=O)[O-],0,-,-,-,-
COc1ccc2nc(NC(=O)c3ccco3)sc2c1,0,0,0,0,-
COc1ccc(-c2cc(C(F)F)n3ncc(C(=O)N4CCN(C(=O)c5ccco5)CC4)c3n2)cc1,0,0,0.8,0,0
COc1ccccc1CNC(=O)C[C@H]1CC[C@H]2[C@H](COc3ccc(NS(=O)(=O)c4ccc(C)cc4)cc3C(=O)N2C)O1,0,-,-,-,-
CCOc1ccc(S(=O)(=O)/N=C(/Nc2ccc(OC)cc2)c2ccccc2)cc1,0,0,0,0,0
CCOC(=O)c1cnn2c(C)cc(-c3ccccc3)nc12,7.9,0,0,0,0
COc1ccc(NC(=O)/C=C/C(=O)O)c(OC)c1,0,0,0,0,0
COc1ccc(-c2csc(-c3cc4ccccc4oc3=N)n2)cc1,0,50,0,0,-
Cc1nc2ccccc2c(=O)n1CCc1ccccc1,0,51,0,0,-
COC(=O)N/N=C/c1cn(Cc2ccc(Cl)cc2Cl)c2ccccc12,0,70.6,0,0,-
Cc1ccc(NCC(=O)N=Nc2c(O)n(C)c3ccccc23)cc1,0,49.2,0,0,0
COc1ccc(Nc2nc(-c3cccs3)cs2)cc1,0,49,0,-,-
